Calls of active or inactive are those of the source. The calls are words filed in the database; no cut-off is given here.

In series [1] the test system is Mus musculus. As to the kind of experiment: Antidepressant activity in po dosed ICEM:CET (SPF Caw) mouse assessed as antagonism of reserpine-induced blepharospasm administered via gavage 30 mins before reserpine challenge measured 1 hr after reserpine treatment. The format is functional. Summed up:
(§1)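 Groups of ten male mice (18-22 g), fasted 9 h with water until 2 h pre-test. Oral gavage in 0.5% Methocel at doses below the 25 mg/kg screen, 30 min before reserpine 2.5 mg/kg ip. Blepharospasm scored blind at 1 h, rectal temperature at 4 h. ED50 estimated by eye-fit linear plots on semilogarithmic paper.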

Series [2] has as its system Mus musculus. Briefly: Orientative acute toxicity in po dosed ICEM:CET (SPF Caw) mouse administered via gavage measured for 60 mins after drug dosing by Irwin's test. To be noted: in vivo, 1 h. The format is organism-based. The essentials:
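Male ICEM:CET (SPF Caw) mice, 18-22 g. Oral gavage, suspended or dissolved in 0.5% Methocel at 0.1 mL/10 g body weight. Doses of at least 25, 50, 100, 200, 400 and 800 mg/kg, four animals per dose. Animals were observed closely for 60 min after dosing during Irwin's symptomatologic test, and an approximate LD50 was estimated.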

For series [3], the system named is Mus musculus. As to the kind of experiment: Anticonvulsant activity in po dosed ICEM:CET (SPF Caw) mouse assessed as antagonism of pentylenetetrazole-induced flexor-extensor tonic convulsions administered via gavage 30 mins before pentylenetetrazole challenge. The format is functional. The essentials: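 Male mice, 18-22 g, dosed orally by gavage in 0.5% Methocel (0.1 mL/10 g), starting at a 50 mg/kg screening dose, then graded doses. Pentylenetetrazole 130 mg/kg ip given 30 min later. Ten mice per dose and for controls. Dose preventing flexor-extensor tonic convulsions in 50% of animals read from dose-response curves (ED50).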

Series [4] deals with Mus musculus. Briefly: Antidepressant activity in po dosed ICEM:CET (SPF Caw) mouse assessed as antagonism of reserpine-induced hypothermia administered via gavage 30 mins before reserpine challenge measured 4 hrs after reserpine treatment. The class given is functional. The essentials:
as §1

The test system of series [5] is Mus musculus. Briefly: Antidepressant activity in ICEM:CET (SPF Caw) mouse assessed as antagonism of reserpine-induced hypothermia at 25 mg/kg, po administered via gavage 30 mins before reserpine challenge measured 4 hrs after reserpine treatment. The format is functional, organism-based. Also noted: dose 25 mg/kg. The essentials: (§2)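 Male mice, 18-22 g, groups of ten, housed the evening before with a 9-h fast and water until 2 h before testing. Gavage dosing at 25 mg/kg in 0.5% Methocel, 30 min before reserpine 2.5 mg/kg ip in 0.5% acetic acid. Read blind: blepharospasm scored (Rubin scale) at 1 h, rectal thermocouple temperature at 4 h.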

In series [6] the test system is Mus musculus. As to the kind of experiment: Antidepressant activity in ICEM:CET (SPF Caw) mouse assessed as antagonism of reserpine-induced blepharospasm at 25 mg/kg, po administered via gavage 30 mins before reserpine challenge measured 1 hr after reserpine treatment. Also noted: dose 25 mg/kg. The class given is functional, organism-based. The essentials:
as §2

Regarding `CNC1CN(C2c3ccccc3COc3ccccc32)C1.O=C(O)/C=C/C(=O)O` (single isomer, unassigned; (-)), the ED50 – broadly, the dose that gives a 50% effect, or the effect in half of the subjects – in series [1] is 1.3 mg/kg; in series [3] it was above 50 mg/kg; in series [4], 14.1 mg/kg. For the same compound, the LD50 (usually the dose at which mortality reaches 50%) in series [2] turned out to be 100 mg/kg.

With `CC(C)N1CC(N2c3ccccc3COc3ccccc32)C1`, the result in series [5] and in series [6] was inactive.

Consider `CC(C)(C)N1CC(N2c3ccccc3Sc3ccc(Cl)cc32)C1`, for which the result in series [5] and in series [6] was inactive.

For the compound `CC(C)N1CC(CN2c3ccccc3CCc3ccccc32)C1`, the result in series [5] and in series [6] was inactive.

For the origin of these results see ChEMBL document CHEMBL3227978, “Azetidine derivatives of tricyclic antidepressant agents” (J Med Chem, 1979).
